Reference: PMC10922812 (Antiviral research, 2024)

What was measured:
SV40 [1] = experiment: SV40 infection by FFU infectivity assay; type: cell-based, simian virus 40; settings: Vero cells, MOI = 1 FFU/cell, 48 h
JCPyV [2] = experiment: JCPyV infection by ICW assay; type: cell-based, JC polyomavirus; settings: for % JCPyV infection (ICW, TAg): MOI = 1 FFU/cell, 48 h, vs DMSO control (Fig. 2); for JCPyV infection (ICW validation of screen hits): cell type not stated, data not shown
pERK = pERK assay by ICW; type: cell-based; settings: 24 h treatment, no virus
JCPyV [3] = experiment: JCPyV infection by FFU infectivity assay; type: cell-based, JC polyomavirus; settings: 48 h, vs DMSO control
JCPyV [4] = experiment: NCC drug screen, In-Cell Western; type: cell-based, JC polyomavirus; settings: inhibitor 10 μM, SVGA cells, MOI = 0.5 FFU/cell, 72 h, VP1 ICW
SVGA cells = experiment: MTS cell viability assay, SVGA cells; type: cell-based, human
HEK-2C cells = experiment: MTS cell viability assay, HEK-2C cells; type: cell-based
JCPyV [5] = experiment: JCPyV-647 attachment by flow cytometry; type: cell-based, JC polyomavirus; settings: HEK-2C cells pre-treated 1 h, virus on ice 1 h, vs DMSO
reovirus [6] = experiment: Reovirus infection by FFU infectivity assay; type: cell-based; settings: HeLa cells, MOI = 300 FFU/cell, 24 h
Method in brief: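 HeLa cells at 70% confluence were pre-treated 1 h at 37°C with test compound in 10% DMEM (triplicate wells). Infection ran 1 h at RT without compound, then cells were refed with compound-containing DMEM for 24 h at 37°C. Cells were PFA-fixed and stained with reovirus antisera (1:500), anti-rabbit secondary and DAPI. % infection was positive over DAPI+ cells per 10X field, 5 fields/well.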

BKPyV = BKPyV infection by FFU infectivity assay; type: cell-based, BK polyomavirus; settings: Vero cells, MOI = 4 FFU/cell, 72 h
Method in brief: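 Vero E6 cells at 70% confluence were pre-treated 1 h at 37°C with test compound in 10% DMEM (triplicate wells). Infection ran 2 h at 37°C without compound, then cells were refed with compound-containing DMEM for 72 h. Cells were PFA-fixed and stained for VP1 (1:40) with DAPI. % infection was VP1+ cells over DAPI+ cells per 20X field, 5 fields/well.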

SARS-CoV-2 [7] = type: cell-based; settings: Vero cells, TCID50 = 0.025/cell, 24 h
reovirus [8] = settings: ref Mainou, Zamora et al. 2013; cited from earlier work
JCPyV [9] = experiment: JCPyV infectious clone transfection, VP1+ nuclei by FFU assay; type: cell-based, JC polyomavirus; settings: SVGA cells, TFP 15 μM, day 3 or day 7
Method in brief: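 SVGA cells at 50% confluence were pre-treated 1 h at 37°C with test compound or DMSO. They were transfected with 2 μg/well linearized JC pUC19 (pUC19 control) using Fugene 6 (1.5 μl:1 μg DNA) with compound present. Medium was replaced with 10% MEM after 6 h. Cells were fixed and stained for VP1 (1:40). % VP1+ nuclei was VP1+ over DAPI+ cells at 10X, 5 fields/well.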

Vero cells = experiment: MTS cell viability assay, Vero cells; type: cell-based, African green monkey; settings: vs DMSO control
[10] = ref Kang, Hong et al. 2017; cited from earlier work
HeLa cells = experiment: MTS cell viability assay, HeLa cells; type: cell-based; settings: HeLa 24 h, vs DMSO control
RPTEC = experiment: MTS cell viability assay, RPTEC; type: cell-based, human; settings: RPTEC 48 h, vs DMSO control
SARS-CoV-2 [11] = settings: ref Yuan, Dong et al. 2022; cited from earlier work
MCPyV = settings: ref Dobson, Mankouri and Whitehouse 2020; cited from earlier work
SV40 [12] = settings: ref Dobson, Mankouri and Whitehouse 2020; cited from earlier work
[13] = HEK-2C cells, MOI = 0.5 FFU/cell
[14] = primary RPTECs, MOI = 2 FFU/cell
[15] = SVGA 48 h, MTS, vs DMSO control
[16] = HEK-2C 48 h, MTS, vs DMSO control

Compound: COC(=O)C1=C(C)NC(C)=C(C(=O)OC)C1c1ccccc1[N+](=O)[O-] [Nifedipine]
- % SV40 infection (FFU, VP1) (SV40 [1]): did not reduce SV40 infection
- % JCPyV infection (ICW, TAg) (JCPyV [2]; HEK-2C cells): significant reduction
- % pERK expression (ICW) (pERK; HEK-2C cells): significant reduction in pERK levels
- % pERK expression (ICW) (pERK; SVGA cells): significant reduction in pERK levels
- % JCPyV infection (FFU, TAg) (JCPyV [3]; [13]): significantly reduced JCPyV infection
- % JCPyV infection (FFU, TAg) (JCPyV [3]; SVGA cells, MOI = 1 FFU/cell): did not reduce JCPyV infection
- % JCPyV infection (FFU, TAg) (JCPyV [3]; [14]): significantly reduced JCPyV infection
- JCPyV infection in NCC drug screen (hit by normalized z-score) (JCPyV [4]): hits

Compound: COCCOC(=O)C1=C(C)NC(C)=C(C(=O)OC(C)C)C1c1cccc([N+](=O)[O-])c1 (stereo not drawn) [Nimodipine]
- % JCPyV infection (ICW, TAg) (JCPyV [2]; HEK-2C cells): modestly reduced
- % JCPyV infection (ICW, TAg) (JCPyV [2]; SVGA cells): modestly reduced
- % JCPyV infection (FFU, TAg) (JCPyV [3]; SVGA cells, MOI = 1 FFU/cell): did not significantly reduce JCPyV infection
- JCPyV infection in NCC drug screen (hit by normalized z-score) (JCPyV [4]): hits

Compound: CN1CCN(CCCN2c3ccccc3Sc3ccc(C(F)(F)F)cc32)CC1 [TFP, trifluoperazine]
- Concentration with % Viability < 80% (SVGA cells; [15]): 30 µM
- Concentration with % Viability ≥ 90% (SVGA cells; [15]): 20 µM
- Concentration with % Viability ≥ 100% (SVGA cells; SVGA 7 days, MTS, vs DMSO control): 15 µM
- Concentration with % Viability < 80% (HEK-2C cells; [16]): 30 µM
- Concentration with % Viability ≥ 85% (HEK-2C cells; [16]): 20 µM
- Concentration with % Viability ≥ 100% (HEK-2C cells; [16]): 7.5 µM
- % SV40 infection (FFU, VP1) (SV40 [1]): significantly reduced
- JCPyV attachment (JCPyV-647, flow cytometry) (JCPyV [5]): no significant difference in JCPyV attachment
- % reovirus infection (FFU) (reovirus [6]): not impacted
- % JCPyV infection (ICW, TAg) (JCPyV [2]; HEK-2C cells): significant reduction in JCPyV infection
- % JCPyV infection (ICW, TAg) (JCPyV [2]; SVGA cells): significant reduction in JCPyV infection
- % BKPyV infection (FFU) (BKPyV): significantly reduced
- % SARS-CoV-2 infection (FFU, NP) (SARS-CoV-2 [7]): dramatically impaired SARS-CoV-2 infection
- % JCPyV infection (FFU, TAg) (JCPyV [3]; [13]): significant reduction of JCPyV infection
- % JCPyV infection (FFU, TAg) (JCPyV [3]; SVGA cells, MOI = 1 FFU/cell): significant reduction of JCPyV infection
- % JCPyV infection (FFU, TAg) (JCPyV [3]; [14]): significantly reduced JCPyV infection
- JCPyV infection in NCC drug screen (hit by normalized z-score) (JCPyV [4]): hits
- reovirus infection (reovirus [8]): not impacted
- % VP1+ nuclei after transfection of JCPyV infectious clone (JCPyV [9]): modest reduction in JCPyV VP1+ cells
- Concentration with % Viability ≥ 100% (Vero cells; Vero 24 h): 10 µM
- Concentration with % Viability ≥ 100% (Vero cells; Vero 48 h): 20 µM
- Concentration with % Viability < 80% (Vero cells; Vero 72 h): 30 µM
- Concentration with % Viability ≥ 100% (Vero cells; Vero 72 h): 15 µM
- crossing the blood-brain barrier [10]: capable of crossing the blood-brain barrier
- Concentration with % Viability < 80% (HeLa cells): 15 µM
- Concentration with % Viability ≥ 80% (HeLa cells): 10 µM
- Concentration with % Viability ≥ 100% (HeLa cells): 7.5 µM
- Concentration with % Viability ≥ 90% (RPTEC): 7.5 µM
- Concentration with % Viability ≥ 95% (RPTEC): 5 µM
- SARS-CoV-2 infection (SARS-CoV-2 [11]): inhibited

Compound: COc1ccc2cc1Oc1ccc(cc1)C[C@H]1c3cc(c(OC)cc3CCN1C)Oc1c(OC)c(OC)cc3c1[C@H](C2)N(C)CC3 [Tetrandrine]
- Concentration with % Viability ≥ 100% (SVGA cells; human, 48 h): 10 µM
- Concentration with % Viability < 80% (HEK-2C cells; human, 48 h): 10 µM
- Concentration with % Viability ≥ 90% (HEK-2C cells; human, 48 h): 7 µM
- Concentration with % Viability ≥ 95% (HEK-2C cells; human, 48 h): 1 µM
- % SV40 infection (FFU, VP1) (SV40 [1]): potently inhibited
- % JCPyV infection (ICW, TAg) (JCPyV [2]; HEK-2C cells): significant reduction in infection
- % JCPyV infection (ICW, TAg) (JCPyV [2]; SVGA cells): slight, but not statistically significant, increase
- MCPyV infection (MCPyV): drastically reduced
- % pERK expression (ICW) (pERK; HEK-2C cells): reduction in pERK levels
- % pERK expression (ICW) (pERK; SVGA cells): dramatic increase in pERK
- % JCPyV infection (FFU, TAg) (JCPyV [3]; [13]): significantly impaired
- % JCPyV infection (FFU, TAg) (JCPyV [3]; SVGA cells, MOI = 1 FFU/cell): not impacted
- SV40 infection (SV40 [12]): drastically reduced

Compound: COc1ccc(CCN(C)CCCC(C#N)(c2ccc(OC)c(OC)c2)C(C)C)cc1OC (stereo not drawn) [Verapamil]
- MCPyV infection (MCPyV): reduces
- SV40 infection (SV40 [12]): reduces

Compound: NCCCCCCNS(=O)(=O)c1cccc2c(Cl)cccc12 [W-7]
- % SV40 infection (FFU, VP1) (SV40 [1]): significantly reduced
- % JCPyV infection (ICW, TAg) (JCPyV [2]; HEK-2C cells): decreased JCPyV infection
- % JCPyV infection (ICW, TAg) (JCPyV [2]; SVGA cells): decreased JCPyV infection
- % BKPyV infection (FFU) (BKPyV): significantly reduced
- % SARS-CoV-2 infection (FFU, NP) (SARS-CoV-2 [7]): dramatically impaired SARS-CoV-2 infection
- % JCPyV infection (FFU, TAg) (JCPyV [3]; [13]): significant reduction of JCPyV infection
- % JCPyV infection (FFU, TAg) (JCPyV [3]; SVGA cells, MOI = 1 FFU/cell): significant reduction of JCPyV infection

Compound: O=C1CN(/N=C/c2ccc(-c3ccc([N+](=O)[O-])cc3)o2)C(O)=N1 [dantrolene sodium]
- JCPyV infection (ICW validation of screen hits) (JCPyV [2]): did not significantly reduce infection
- JCPyV infection in NCC drug screen (hit by normalized z-score) (JCPyV [4]): hits

Compound: Fc1ccc(C(c2ccc(F)cc2)N2CCN(C/C=C/c3ccccc3)CC2)cc1 [flunarizine, Flunarizine]
- % JCPyV infection (ICW, TAg) (JCPyV [2]; HEK-2C cells): No significant change in infection
- % JCPyV infection (ICW, TAg) (JCPyV [2]; SVGA cells): No significant change in infection
- MCPyV infection (MCPyV): blocks infection

Compound: CCOC(=O)C1=C(C)NC(C)=C(C(=O)OC)C1c1cccc([N+](=O)[O-])c1 (stereo not drawn) [nitrendipine, Nitrendipine]
- % JCPyV infection (FFU, TAg) (JCPyV [3]; SVGA cells, MOI = 1 FFU/cell): did not significantly reduce JCPyV infection

Compound: CC1(C)O[C@@H]2[C@@H](CO[C@@]3(COS(N)(=O)=O)OC(C)(C)O[C@@H]23)O1 [topiramate]
- JCPyV infection (ICW validation of screen hits) (JCPyV [2]): did not significantly reduce infection
- JCPyV infection in NCC drug screen (hit by normalized z-score) (JCPyV [4]): hits
